# In article PMC4675651 (Drug Design, Development and Therapy, 2015):
# “Also recorded” adds a separate entry of the source. Read-outs that look alike come from different tables or passages of the source.
# Experiments:
# PTP1B = molecular target: T1, PTP1B (Homo sapiens, UniProt P18031); experiment: PTP1B inhibition measurement; assay type: biochemical
# T1 sequence (P18031 3-277 limits assumed): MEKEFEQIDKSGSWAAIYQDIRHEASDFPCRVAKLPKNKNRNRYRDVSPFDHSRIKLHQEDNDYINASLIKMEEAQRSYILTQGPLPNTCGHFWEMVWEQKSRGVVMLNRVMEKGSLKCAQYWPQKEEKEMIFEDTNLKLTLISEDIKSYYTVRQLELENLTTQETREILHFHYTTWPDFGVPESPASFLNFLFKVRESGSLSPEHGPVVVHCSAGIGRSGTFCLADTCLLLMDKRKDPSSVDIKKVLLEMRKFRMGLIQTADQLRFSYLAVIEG
# Outline: (§1)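 Recombinant catalytic domains in pH 7.0 buffer (50 mmol/L MOPS, 100 mmol/L NaCl, 1 mmol/L EDTA, 1 mmol/L DTT, 1 mg/mL BSA). Enzyme preincubated with test compound 5 min at 37 °C. Then pNPP (100 mmol/L stock) added, 10 min at 37 °C. Stopped with NaHCO3; p-nitrophenol read at 405 nm. IC50 by fitting concentration–inhibition curves; triplicate points.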
# SHP1 = molecular target: T2, SHP1 (Homo sapiens, UniProt P29350); experiment: PTP selectivity panel; assay type: biochemical
# T2 sequence (P29350 244-515 limits assumed): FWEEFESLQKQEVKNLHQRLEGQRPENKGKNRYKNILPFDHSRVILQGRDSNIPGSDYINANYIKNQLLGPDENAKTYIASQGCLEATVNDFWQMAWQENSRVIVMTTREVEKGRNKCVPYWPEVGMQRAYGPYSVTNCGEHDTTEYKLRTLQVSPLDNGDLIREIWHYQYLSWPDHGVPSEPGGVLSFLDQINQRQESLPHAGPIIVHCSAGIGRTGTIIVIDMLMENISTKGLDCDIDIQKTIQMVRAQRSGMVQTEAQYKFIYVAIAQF
# Outline: as §1
# SHP2 = molecular target: T3, SHP2 (Homo sapiens, UniProt Q06124); experiment: PTP selectivity panel; assay type: biochemical
# T3 sequence (Q06124 247-517 limits assumed): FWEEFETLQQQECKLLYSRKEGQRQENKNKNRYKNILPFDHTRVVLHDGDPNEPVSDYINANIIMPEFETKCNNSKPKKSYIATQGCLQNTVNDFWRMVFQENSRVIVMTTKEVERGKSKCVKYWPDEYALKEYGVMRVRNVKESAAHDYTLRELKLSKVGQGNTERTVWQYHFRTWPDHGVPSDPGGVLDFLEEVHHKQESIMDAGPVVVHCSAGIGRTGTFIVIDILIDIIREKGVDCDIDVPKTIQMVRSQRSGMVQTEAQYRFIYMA
# Outline: as §1
# TCPTP = molecular target: T4, TCPTP (Homo sapiens, UniProt P17706); experiment: PTP selectivity panel; assay type: biochemical
# T4 sequence (P17706 5-275 limits assumed): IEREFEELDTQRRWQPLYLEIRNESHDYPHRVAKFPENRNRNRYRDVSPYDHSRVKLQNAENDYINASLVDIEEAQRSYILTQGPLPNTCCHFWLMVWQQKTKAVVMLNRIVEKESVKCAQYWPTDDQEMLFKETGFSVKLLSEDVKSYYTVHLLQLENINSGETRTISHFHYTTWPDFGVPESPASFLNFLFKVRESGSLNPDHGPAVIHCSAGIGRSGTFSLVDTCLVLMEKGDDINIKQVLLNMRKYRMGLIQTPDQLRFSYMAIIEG
# Outline: as §1
# HePTP = molecular target: T5, HePTP (Homo sapiens, UniProt P35236); experiment: PTP selectivity panel; assay type: biochemical
# T5 sequence (P35236 97-350 limits assumed): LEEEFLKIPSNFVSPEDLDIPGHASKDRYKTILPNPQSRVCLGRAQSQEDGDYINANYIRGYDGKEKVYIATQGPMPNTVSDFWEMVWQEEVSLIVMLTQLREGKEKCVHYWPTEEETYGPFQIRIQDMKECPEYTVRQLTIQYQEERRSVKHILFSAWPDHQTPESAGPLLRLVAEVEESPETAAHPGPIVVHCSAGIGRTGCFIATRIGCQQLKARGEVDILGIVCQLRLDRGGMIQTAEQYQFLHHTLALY
# Outline: as §1
# T2DM mice = assay type: in vivo; conditions: for Serum TC / Serum TG / Body weight / Effect on serum TC and TG: T2DM mice; for Serum TC / Serum TG: 200 mg/kg oral once per day, mean ± SD (n=8–10); for Body weight: 200 mg/kg oral once a day for 8 weeks; for Effect on serum TC and TG: 200 mg/kg oral, 8 weeks
# Outline: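 Male Kunming mice (8 weeks, 18–22 g) fed high-fat diet (20% sucrose, 10% lard, 2.5% cholesterol, 1% sodium cholate, 66.5% chow) for 4 weeks. After an 8 h fast, STZ 35 mg/kg i.p. in citrate-buffered saline pH 4.4, daily for 1 week. Test compound by oral gavage daily for 8 weeks, DMSO stock diluted in 0.9% saline; saline vehicle. Weekly 8-h-fasted tail-vein glucose (glucometer) and body weight; serum TG/TC by kits.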
# C2C12 cells = experiment: MTT cytotoxicity assay; assay type: cell-based; conditions: 24 hours
# Outline: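 C2C12 cells were grown in DMEM with 10% FBS at 37 °C, 5% CO2, seeded in 96-well plates and exposed to test compound for 24 h. MTT (5 mg/mL stock) was added for 4 h at 37 °C. Formazan was dissolved in DMSO and read at 490 nm. Viability is relative to untreated control (100%). Six wells per treatment; three independent experiments.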
# [1] = test system: insulin signaling (IRβ, AKT, ERK1/2, phosphotyrosine) in adipose tissue, skeletal muscle, and liver; experiment: Western blot of insulin signaling in tissues of T2DM mice; assay type: in vivo; conditions: 200 mg/kg, 8 weeks
# Outline: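 After 8 weeks of dosing, subcutaneous adipose, skeletal muscle and liver were snap-frozen and homogenised in SDS sample buffer lacking bromophenol blue, then spun 12,000 × g, 20 min, 4 °C. 20 µg protein run on 8–10% SDS-PAGE. Membranes blocked 2 h in 3% BSA/TBST; primaries overnight at 4 °C, HRP secondaries 2 h. ECL and densitometry; phospho normalised to total, normal mice = 100%; n=3.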
# [2] = test system: insulin signaling (IRβ, AKT, ERK1/2, GLUT4, phosphotyrosine) in C2C12 myotubes; experiment: Western blot of insulin signaling in insulin-stimulated C2C12 myotubes; assay type: cell-based
# Outline: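 C2C12 myoblasts at 75% confluence were differentiated in DMEM with 2% horse serum for 4–6 days. Myotubes were pretreated 1 h with test compound (in DMSO), then given 10 nM insulin for 10 min. Whole-cell lysates and plasma-membrane fractions were blotted (10% SDS-PAGE) for phospho/total IRβ, AKT, ERK1/2, GLUT4, phosphotyrosine and actin; ECL detection. Phospho normalised to total, expressed as fold of insulin alone; n=3.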
# PTP1B−/− mice = experiment: Honokiol treatment of PTP1B gene knockout mice; assay type: in vivo; conditions: pre-experiments, Figure S2
# PPAR-γ = conditions: in vitro; ref Atanasov et al [18]; cited from earlier work
# L6 myotubes = conditions: ref Choi et al [19]; cited from earlier work
# [3] = test system: murine and human adipocytes; conditions: ref Alonso-Castroa et al [20]; cited from earlier work
# [4] = honokiol 0 to 30 µM 1 hour, then 10 nM insulin 10 minutes
compound,measurement,setting,value
C=CCc1ccc(O)c(-c2ccc(O)c(CC=C)c2)c1 [Honokiol],Ki,PTP1B,6.67 µM
same,Inhibition type on PTP1B,"PTP1B; Lineweaver–Burk plot, 1/v versus 1/[pNPP]",reversible competitive inhibitory activity; also recorded: competing with the substrate for the enzyme active site
same,IC50,SHP1,763.2 ± 5.49 µM
same,Selectivity on PTP1B over SHP1,SHP1; from IC50 values,~ 12 fold
same,IC50,SHP2,785.5 ± 6.83 µM
same,Selectivity on PTP1B over SHP2,SHP2; from IC50 values,~ 12 fold
same,IC50,TCPTP,604.4 ± 4.89 µM
same,Selectivity on PTP1B over TCPTP,TCPTP; from IC50 values,approximately ninefold
same,IC50,HePTP,890 ± 9.46 µM
same,Selectivity on PTP1B over HePTP,HePTP; from IC50 values,~ 14 fold
same,Serum TC,T2DM mice; 0 week,3.62 ± 0.15 mmol/L
same,Serum TG,T2DM mice; 0 week,0.51 ± 0.03 mmol/L
same,Serum TC,T2DM mice; 8 week,3.67 ± 0.16 mmol/L
same,Serum TG,T2DM mice; 8 week,0.48 ± 0.03 mmol/L
same,Body weight,T2DM mice,decreased at early treatment and then gradually increased
same,Effect on serum TC and TG,T2DM mice,does not affect TC and TG
same,Macroscopic organ toxicity,"T2DM mice; brain, heart, kidneys, liver, spleen, stomach, large and small intestine, and lungs",no macroscopic toxicity
same,Dose with the most significant hypoglycemic effects (pre-experiments),"T2DM mice; series 10, 50, 100, 150, 200, 250, and 300 mg/kg, data not shown",200 mg/kg
same,Maximum concentration without cytotoxicity,C2C12 cells,40 µM
same,"Serine phosphorylation of AKT in adipose tissue, skeletal muscle, and liver",[1],enhanced
same,"Tyrosine phosphorylation of ERK in adipose tissue, skeletal muscle, and liver",[1],enhanced
same,Tyrosine phosphorylations of cellular proteins,[2],enhanced
same,Insulin-induced GLUT4 level in the plasma membrane fraction,[2]; GLUT4 in whole cell lysates not altered,dose-dependently increased
same,Insulin-stimulated tyrosine phosphorylation of ERK,[2]; [4],enhances
same,Insulin-stimulated tyrosine phosphorylation of IRβ,[2]; [4],largely enhanced
same,Serine phosphorylation of AKT,[2]; [4],enhances
same,Blood glucose in PTP1B−/− mice,PTP1B−/− mice,cannot affect; also recorded: No hypoglycemic potency
same,Body weight in PTP1B−/− mice,PTP1B−/− mice,No potency of honokiol on the amelioration of body weight
same,PPAR-γ activation,PPAR-γ,novel nonadipogenic partial PPAR-γ activator
same,Glucose uptake,L6 myotubes,stimulates glucose uptake
same,Glucose uptake,[3],stimulates glucose uptake
"CN(C)C(=N)N=C(N)N [Metformin, reference compound]",Serum TC,T2DM mice; 0 week,3.70 ± 0.31 mmol/L
same,Serum TG,T2DM mice; 0 week,0.54 ± 0.02 mmol/L
same,Serum TC,T2DM mice; 8 week,3.57 ± 0.11 mmol/L
same,Serum TG,T2DM mice; 8 week,0.49 ± 0.04 mmol/L
same,Body weight,T2DM mice,stable body weight
same,Effect on serum TC and TG,T2DM mice,no significant difference
